Measured values reported in article PMC2842456 (ACS chemical biology, 2010).

B1: SUMO without an attached peptide: yeast SUMO with no attached peptide (protein, UniProt Q12306 2-98, looked up)
Ubiquitin-like protein SMT3: SDSEVNQEAKPEVKPEVKPETHINLKVSDGSSEIFFKIKKTTPLRRLMEAFAKRQGKEMDSLRFLYDGIRIQADQTPEDLDMEDNDIIEAHREQIGG

System: wild-type clamp sensor
Type: binding
Details: ligand titration with wild-type clamp sensor (Figure 2F)
How it was run: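 CyPet–clamp–YPet fusion, expressed in E. coli BL21(DE3) and Ni-affinity purified, used at 140 nM unless noted. Titrated with SUMO fusions (target-peptide fusion, bare SUMO, unrelated-peptide fusion). Samples were degassed, then incubated 30 min at 25 °C in the dark. Excitation 415 nm; FRET ratio taken as 527/475 nm emission, plotted against ligand concentration.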

Molecule	Effect on the FRET ratio of the wild-type sensor (in words)
GGDVHVNATYVNVKSVA [SUMO fused with an unrelated peptide]	no significant effect on the FRET ratio
B1	no significant effect on the FRET ratio
